Experimental findings from ChEMBL document CHEMBL4725473, “A Chemical Probe for the Methyl Transferase PRMT5 with a Novel Binding Mode” (ACS Med Chem Lett, 2020) are described below.

Calls of active or inactive are those of the source. The rule behind the calls is not given here.

In data set [1] the target is Histone-lysine N-methyltransferase SETD2 (Homo sapiens) (UniProt Q9BYW2). The data set is described as follows: Inhibition of recombinant human N-terminal GST-tagged SETD2 (1433 to 1711 residues) expressed in Escherichia coli using nucleosome as substrate at 10 uM by radiometric HotSpot assay relative to control. In outline: (§1)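 Selectivity panel of 21 purified recombinant human arginine and lysine methyltransferases. Compound tested at a single 10 μM concentration; percent inhibition of each enzyme reported.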

For data set [2], the target named is Protein arginine N-methyltransferase 7 (Homo sapiens) (UniProt Q9NVM4). As to the kind of experiment: Inhibition of recombinant human N-terminal His-tagged full length PRMT7 (2 to 692 residues) expressed in baculovirus system using GST-GAR as substrate at 10 uM by radiometric HotSpot assay relative to control. In outline:
as §1

The species entered for data set [3] is Homo sapiens. As to the kind of experiment: Inhibition of recombinant human N-terminal His-tagged EZH2 (2 to 746)/human recombinant AEBP2 (2 to 517)/human recombinant EED (2 to 441)/human recombinant RbAp48 (2 to 425)/human recombinant SUZ12 (2 to 739) expressed in baculovirus infected insect cells using core histone as substrate at 10 uM by radiometric HotSpot assay relative to control. A digest of the protocol: as §1

Data set [4] addresses Protein arginine N-methyltransferase 5 (Homo sapiens, UniProt O14744). The data set is described as follows: Inhibition of PRMT5 in human A549 cells assessed as reduction in arginine dimethylation of SmD1/3 after 48 hrs by Hoechst Stain/ CellMask Deep Red Stain based immunohistochemistry method. In kind it is cell-based. A digest of the protocol:
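A549 cells treated with compound for 48 h (2 days). Symmetric arginine dimethylation of SmD1/3 measured by immunofluorescence microscopy as the nuclear/cytoplasmic intensity ratio, normalized to DMSO control. Concentration–response curves; mean ± SE of at least three replicates (n ≥ 3).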

The target in data set [5] is Histone-lysine N-methyltransferase SETD7 (Homo sapiens) (UniProt Q8WTS6). As to the kind of experiment: Inhibition of recombinant human full length C-terminal His-tagged SETD7 expressed in Escherichia coli using core histone as substrate at 10 uM by radiometric HotSpot assay relative to control. A digest of the protocol:
as §1

The target of data set [6] is Histone-lysine N-methyltransferase KMT5B (Homo sapiens) (UniProt Q4FZB7). The data set is described as follows: Inhibition of recombinant human N-terminal GST-tagged SUV420H1 (2 to 393 residues ) expressed in baculovirus infected Sf9 cells using core histone as substrate at 10 uM by radiometric HotSpot assay relative to control. In outline:
as §1

Data set [7] addresses Protein arginine N-methyltransferase 6 (Homo sapiens) (UniProt Q96LA8). The data set is described as follows: Inhibition of recombinant human His-tagged PRMT6 (2 to end residues) expressed in Escherichia coli using histone H3 as substrate at 10 uM by radiometric HotSpot assay relative to control. A digest of the protocol:
as §1

The target in data set [8] is Histone-lysine N-methyltransferase PRDM9 (Homo sapiens) (UniProt Q9NQV7). The data set is described as follows: Inhibition of recombinant human N-terminal GST-tagged PRDM9 (2 to 414 residues) expressed in baculovirus infected Sf9 cells using histone H3 as substrate at 10 uM by radiometric HotSpot assay relative to control. In outline:
as §1

In data set [9] the target is T1, PRMT5/MEP50 complex (Homo sapiens) (UniProt O14744+Q9BQA1). As to the kind of experiment: Inhibition of recombinat human N-terminal Flag-tagged PRMT5 (2 to 637 residues)/ N-terminal His-tagged MEP50 (2 to 342 residues) (unknown origin) expressed in baculovirus infected Sf9 cells using recombinant human histone H2A (1 to 130 residues) as substrate at 10 uM by radiometric HotSpot assay relative to control. A digest of the protocol: as §1

The target of data set [10] is N-lysine methyltransferase SMYD2 (Homo sapiens) (UniProt Q9NRG4). The data set is described as follows: Inhibition of recombinant human N-terminal His-tagged SMYD2 (2 to 433 residues) expressed in Escherichia coli using histone H4 as substrate at 10 uM by radiometric HotSpot assay relative to control. In outline: as §1
Data set [11] has as its target T1, PRMT5/MEP50 complex (Homo sapiens). The data set is described as follows: Non-competitive inhibition of full-length human N-terminal FLAG-tagged PRMT5/full length N-terminal His6-tagged MEP50 (unknown origin) expressed in baculovirus infected Sf9 insect cells assessed as reduction of S-adenosyl-L-homocysteine formation using human recombinant histone H2A (1 to 130 residues) and varying concentrations of S-adenosyl-L-methionine as substrate after 80 mins by rapidfire mass spectrometry analysis.

The target of data set [12] is Protein arginine N-methyltransferase 1 (Homo sapiens) (UniProt Q99873). The data set is described as follows: Inhibition of recombinant human GST-tagged PRMT1 (2 to end residues) expressed in Escherichia coli using histone H4 as substrate at 10 uM by radiometric HotSpot assay relative to control. In outline: as §1
The target of data set [13] is Protein arginine N-methyltransferase 8 (Homo sapiens) (UniProt Q9NR22). As to the kind of experiment: Inhibition of recombinant human N-terminal and C-terminal His-tagged PRMT8 (61 to 394 residues) expressed in Escherichia coli using histone H4 as substrate at 10 uM by radiometric HotSpot assay relative to control. A digest of the protocol:
as §1

Data set [14] addresses T2, PRMT5/MEP50 complex (Homo sapiens, UniProt O14744). The data set is described as follows: Binding affinity to N-terminal FLAG-tagged human PRMT5 (1 to 637 residues)/N-terminal thrombin His-tagged MEP50 (2 to 342 residues) expressed in baculovirus infected Sf21 cells by streptavidin coated sensor chip based surface plasmon resonance analysis. A general note: SPR reads the build-up and loss of mass on a sensor chip optically.

Data set [15] has as its target T2, PRMT5/MEP50 complex. The data set is described as follows: Inhibition of full-length human N-terminal FLAG-tagged PRMT5/full length N-terminal His6-tagged MEP50 (unknown origin) expressed in baculovirus infected Sf9 insect cells assessed as reduction of S-adenosyl-L-homocysteine formation using human recombinant histone H2A (1 to 130 residues) and S-adenosyl-L-methionine as substrate after 60 mins by rapidfire mass spectrometry analysis. In outline: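 PRMT5–MEP50 complex at 5.0 nM in assay; recombinant human histone H2A as substrate. Read-out is the decrease in SAM→SAH conversion, measured by RapidFire high-throughput mass spectrometry. IC50 reported as mean of n ≥ 2.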

Data set [16] deals with Histone-lysine N-methyltransferase, H3 lysine-36 specific (Homo sapiens) (UniProt Q96L73). As to the kind of experiment: Inhibition of N-terminal His-tagged recombinant human NSD1 (1538 to 2696 residues) expressed in baculovirus infected insect cells using nucleosome as substrate at expressed in 10 uM by radiometric HotSpot assay relative to control. A digest of the protocol:
as §1

The target of data set [17] is Histone-lysine N-methyltransferase EHMT2 (Homo sapiens) (UniProt Q96KQ7). The data set is described as follows: Inhibition of N-terminal GST-fused recombinant human EHMT2 (786 to 1210 residues) expressed in Escherichia coli using histone H3 (1 to 21) as substrate at 10 uM by radiometric HotSpot assay relative to control. In outline: as §1
Data set [18] has as its target Histone-lysine N-methyltransferase, H3 lysine-79 specific (Homo sapiens) (UniProt Q8TEK3). The data set is described as follows: Inhibition of recombinant human N-terminal GST-tagged DOT1L (1 to 416 residues) expressed in Escherichia coli using nucleosome as substrate at 10 uM by radiometric HotSpot assay relative to control. In outline: as §1
The target in data set [19] is Histone-lysine N-methyltransferase SUV39H1 (Homo sapiens) (UniProt O43463). As to the kind of experiment: Inhibition of recombinant human N-terminal fusion protein tagged and C-terminal His-tagged SUV39H1 (44 to 412 residues) expressed in Escherichia coli using nucleosome as substrate at 10 uM by radiometric HotSpot assay relative to control. In outline:
as §1

Data set [20] has as its target Histone-lysine N-methyltransferase SUV39H2 (Homo sapiens) (UniProt Q9H5I1). As to the kind of experiment: Inhibition of recombinant human C-terminal His-tagged SUV39H2 (48 to 410 residues) expressed in Escherichia coli using nucleosome as substrate at 10 uM by radiometric HotSpot assay relative to control. In outline:
as §1

Data set [21] addresses Histone-lysine N-methyltransferase 2D (Homo sapiens) (UniProt O14686). The data set is described as follows: Inhibition of recombinant human N- terminal His-tagged MLL2 (5319 to 5537 residues) expressed in Escherichia coli using core histone as substrate at 10 uM by radiometric HotSpot assay relative to control. A digest of the protocol: as §1
In data set [22] the target is Histone-arginine methyltransferase CARM1 (Homo sapiens) (UniProt Q86X55). As to the kind of experiment: Inhibition of recombinant human FLAG-tagged PRMT4 (2 to end residues) expressed in FreeStyle HEK293-F cells using histone H3 as substrate at 10 uM by radiometric HotSpot assay relative to control. In outline: as §1
Data set [23] concerns the target Protein arginine N-methyltransferase 3 (Homo sapiens) (UniProt O60678). As to the kind of experiment: Inhibition of recombinant human His-tagged PRMT3 (2 to end residues) expressed in Escherichia coli using histone H4 as substrate at 10 uM by radiometric HotSpot assay relative to control. A digest of the protocol: as §1
Data set [24] is filed under the species Homo sapiens. The data set is described as follows: Inhibition of recombinant human N-terminal His-tagged MLL1 (3745 to 3969 residues)/human WDR5 (22 to 334)/human RbBP5 (1 to 538)/human Ash2L (2 to 534)/human DPY30 (1 to 99) expressed in Escherichia coli using nucleosome as substrate at 10 uM by radiometric HotSpot assay relative to control. In outline: as §1

Data set [25] addresses N-lysine methyltransferase KMT5A (Homo sapiens) (UniProt Q9NQR1). The data set is described as follows: Inhibition of recombinant human GST-tagged SETD8 (195 to 352 residues) expressed in Escherichia coli using nucleosome as substrate at 10 uM by radiometric HotSpot assay relative to control. A digest of the protocol: as §1
Data set [26] has as its target Histone-lysine N-methyltransferase SETD1B (Homo sapiens) (UniProt Q9UPS6). The data set is described as follows: Inhibition of recombinant human N- terminal GST-tagged SET1B (1629 to 1923 residues) expressed in Escherichia coli using core histone as substrate at 10 uM by radiometric HotSpot assay relative to control. In outline:
as §1

Data set [27] concerns the target T1, PRMT5/MEP50 complex (Homo sapiens). As to the kind of experiment: Competitive inhibition of full-length human N-terminal FLAG-tagged PRMT5/full length N-terminal His6-tagged MEP50 (unknown origin) expressed in baculovirus infected Sf9 insect cells assessed as reduction of S-adenosyl-L-homocysteine formation using varying concentrations of human recombinant histone H2A (1 to 130 residues) and S-adenosyl-L-methionine as substrate after 80 mins by rapidfire mass spectrometry analysis.

Another data set deals with A549. As to the kind of experiment: Cytotoxicity against human A549 cells assessed as cell viability up to 10 uM incubated for 48 hrs by Hoechst staining based fluorescence microscopic analysis. The settings on record: a549, 48 h.

T2 sequence (O14744 whole entry, the tested form may be a part): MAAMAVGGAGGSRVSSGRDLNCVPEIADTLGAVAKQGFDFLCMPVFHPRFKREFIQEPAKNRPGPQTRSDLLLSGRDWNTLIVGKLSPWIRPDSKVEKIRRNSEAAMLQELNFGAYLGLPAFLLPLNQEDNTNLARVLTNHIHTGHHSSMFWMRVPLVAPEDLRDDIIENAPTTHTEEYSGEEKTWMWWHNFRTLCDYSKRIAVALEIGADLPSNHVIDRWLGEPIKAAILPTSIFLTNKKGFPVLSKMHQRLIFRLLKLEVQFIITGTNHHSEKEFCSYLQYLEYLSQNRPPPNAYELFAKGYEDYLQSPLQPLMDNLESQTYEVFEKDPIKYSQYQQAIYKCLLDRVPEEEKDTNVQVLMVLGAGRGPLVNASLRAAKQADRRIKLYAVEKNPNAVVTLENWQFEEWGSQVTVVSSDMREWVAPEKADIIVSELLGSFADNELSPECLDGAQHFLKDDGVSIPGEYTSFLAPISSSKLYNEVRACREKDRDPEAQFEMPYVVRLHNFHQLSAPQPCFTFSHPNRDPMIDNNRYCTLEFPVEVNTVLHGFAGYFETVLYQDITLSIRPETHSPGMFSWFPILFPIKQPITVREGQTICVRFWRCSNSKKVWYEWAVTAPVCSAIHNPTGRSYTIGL
T2 sequence (Q9BQA1 whole entry, further chain, the tested form may be a part): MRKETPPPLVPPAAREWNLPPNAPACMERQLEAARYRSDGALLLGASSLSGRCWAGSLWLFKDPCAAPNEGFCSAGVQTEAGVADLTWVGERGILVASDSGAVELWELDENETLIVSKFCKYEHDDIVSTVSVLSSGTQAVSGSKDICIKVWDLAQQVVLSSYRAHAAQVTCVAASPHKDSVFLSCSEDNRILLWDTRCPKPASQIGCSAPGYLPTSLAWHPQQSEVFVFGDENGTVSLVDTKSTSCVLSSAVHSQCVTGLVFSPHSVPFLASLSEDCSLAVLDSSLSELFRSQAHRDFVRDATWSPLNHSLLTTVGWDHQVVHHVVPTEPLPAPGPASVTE
Protein arginine N-methyltransferase 5, sequence (O14744 whole entry): as the sequence (O14744 whole entry, the tested form may be a part) above
Histone-lysine N-methyltransferase PRDM9 (Homo sapiens), sequence (Q9NQV7 whole entry, the tested form may be a part): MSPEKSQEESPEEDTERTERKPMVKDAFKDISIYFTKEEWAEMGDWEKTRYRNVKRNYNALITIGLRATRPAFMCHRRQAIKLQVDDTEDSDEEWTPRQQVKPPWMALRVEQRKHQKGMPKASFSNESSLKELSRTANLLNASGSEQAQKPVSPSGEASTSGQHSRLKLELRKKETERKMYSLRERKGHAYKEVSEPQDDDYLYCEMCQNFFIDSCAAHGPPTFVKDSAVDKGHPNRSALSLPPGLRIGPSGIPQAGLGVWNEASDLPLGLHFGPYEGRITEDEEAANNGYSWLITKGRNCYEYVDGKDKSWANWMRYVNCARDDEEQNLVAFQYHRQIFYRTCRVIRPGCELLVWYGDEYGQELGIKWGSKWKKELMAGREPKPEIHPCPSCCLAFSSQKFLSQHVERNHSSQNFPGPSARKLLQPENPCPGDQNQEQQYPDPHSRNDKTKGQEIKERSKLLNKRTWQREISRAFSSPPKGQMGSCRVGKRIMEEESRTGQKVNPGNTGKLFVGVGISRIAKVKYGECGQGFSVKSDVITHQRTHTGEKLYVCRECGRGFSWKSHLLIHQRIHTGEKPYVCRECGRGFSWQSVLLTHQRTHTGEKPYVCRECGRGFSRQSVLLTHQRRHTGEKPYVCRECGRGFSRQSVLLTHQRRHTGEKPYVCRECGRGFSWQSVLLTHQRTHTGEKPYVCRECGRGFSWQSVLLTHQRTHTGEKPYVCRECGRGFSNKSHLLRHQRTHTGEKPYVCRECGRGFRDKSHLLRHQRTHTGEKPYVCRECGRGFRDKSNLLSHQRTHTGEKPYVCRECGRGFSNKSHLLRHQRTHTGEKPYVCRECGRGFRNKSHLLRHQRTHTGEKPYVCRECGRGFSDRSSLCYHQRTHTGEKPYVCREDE
Histone-arginine methyltransferase CARM1 (Homo sapiens), sequence (Q86X55 whole entry): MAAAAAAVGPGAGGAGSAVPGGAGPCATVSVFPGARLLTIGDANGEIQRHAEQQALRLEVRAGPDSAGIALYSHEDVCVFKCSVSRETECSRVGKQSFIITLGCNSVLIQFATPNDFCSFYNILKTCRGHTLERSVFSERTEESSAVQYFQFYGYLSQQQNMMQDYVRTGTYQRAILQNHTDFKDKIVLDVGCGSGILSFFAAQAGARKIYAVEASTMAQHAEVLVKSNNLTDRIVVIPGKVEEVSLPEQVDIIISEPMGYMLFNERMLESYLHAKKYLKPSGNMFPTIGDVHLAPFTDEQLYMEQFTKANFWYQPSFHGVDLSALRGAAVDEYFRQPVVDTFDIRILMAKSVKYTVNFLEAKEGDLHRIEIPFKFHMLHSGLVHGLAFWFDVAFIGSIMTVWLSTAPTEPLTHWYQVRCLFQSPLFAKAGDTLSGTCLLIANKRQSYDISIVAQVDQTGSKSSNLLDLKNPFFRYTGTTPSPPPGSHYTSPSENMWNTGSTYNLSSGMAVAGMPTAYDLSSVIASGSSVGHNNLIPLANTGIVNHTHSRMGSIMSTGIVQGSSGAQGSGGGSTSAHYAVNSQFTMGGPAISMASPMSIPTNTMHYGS
Histone-lysine N-methyltransferase KMT5B (Homo sapiens), sequence (Q4FZB7 whole entry, looked up, the tested form may be a part): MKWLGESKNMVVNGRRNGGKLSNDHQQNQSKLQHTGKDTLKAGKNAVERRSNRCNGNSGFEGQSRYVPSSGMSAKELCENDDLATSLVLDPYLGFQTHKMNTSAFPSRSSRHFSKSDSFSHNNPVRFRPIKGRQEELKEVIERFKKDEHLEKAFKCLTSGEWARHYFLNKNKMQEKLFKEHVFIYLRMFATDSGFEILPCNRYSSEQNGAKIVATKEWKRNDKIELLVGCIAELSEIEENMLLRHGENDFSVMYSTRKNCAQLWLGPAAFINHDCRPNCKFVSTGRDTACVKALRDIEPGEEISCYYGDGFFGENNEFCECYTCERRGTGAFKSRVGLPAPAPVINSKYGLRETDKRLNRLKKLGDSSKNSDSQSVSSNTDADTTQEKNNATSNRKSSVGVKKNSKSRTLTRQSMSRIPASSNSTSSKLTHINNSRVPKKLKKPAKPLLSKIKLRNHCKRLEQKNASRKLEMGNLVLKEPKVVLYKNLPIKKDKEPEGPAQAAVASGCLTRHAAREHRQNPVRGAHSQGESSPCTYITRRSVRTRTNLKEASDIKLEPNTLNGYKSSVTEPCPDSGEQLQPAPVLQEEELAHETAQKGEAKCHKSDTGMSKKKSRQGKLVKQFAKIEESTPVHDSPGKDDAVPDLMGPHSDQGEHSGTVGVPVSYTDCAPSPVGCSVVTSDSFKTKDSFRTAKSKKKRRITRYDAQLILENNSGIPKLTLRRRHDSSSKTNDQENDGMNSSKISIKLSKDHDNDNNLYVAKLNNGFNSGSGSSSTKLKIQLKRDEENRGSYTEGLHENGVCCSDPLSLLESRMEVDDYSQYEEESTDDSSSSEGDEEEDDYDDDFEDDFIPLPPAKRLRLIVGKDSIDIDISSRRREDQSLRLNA
Histone-lysine N-methyltransferase SETD7 (Homo sapiens), sequence (Q8WTS6 whole entry): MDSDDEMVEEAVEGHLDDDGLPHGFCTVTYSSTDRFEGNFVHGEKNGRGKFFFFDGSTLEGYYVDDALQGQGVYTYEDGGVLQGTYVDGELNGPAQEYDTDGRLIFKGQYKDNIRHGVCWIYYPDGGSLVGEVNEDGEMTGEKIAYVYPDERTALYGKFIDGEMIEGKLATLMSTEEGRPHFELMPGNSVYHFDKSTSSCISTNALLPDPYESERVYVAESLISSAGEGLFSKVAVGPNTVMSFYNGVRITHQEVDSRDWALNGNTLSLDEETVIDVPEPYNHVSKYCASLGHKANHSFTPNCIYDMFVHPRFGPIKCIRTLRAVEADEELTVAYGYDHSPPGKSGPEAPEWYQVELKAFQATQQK
N-lysine methyltransferase SMYD2 (Homo sapiens), sequence (Q9NRG4 whole entry, the tested form may be a part): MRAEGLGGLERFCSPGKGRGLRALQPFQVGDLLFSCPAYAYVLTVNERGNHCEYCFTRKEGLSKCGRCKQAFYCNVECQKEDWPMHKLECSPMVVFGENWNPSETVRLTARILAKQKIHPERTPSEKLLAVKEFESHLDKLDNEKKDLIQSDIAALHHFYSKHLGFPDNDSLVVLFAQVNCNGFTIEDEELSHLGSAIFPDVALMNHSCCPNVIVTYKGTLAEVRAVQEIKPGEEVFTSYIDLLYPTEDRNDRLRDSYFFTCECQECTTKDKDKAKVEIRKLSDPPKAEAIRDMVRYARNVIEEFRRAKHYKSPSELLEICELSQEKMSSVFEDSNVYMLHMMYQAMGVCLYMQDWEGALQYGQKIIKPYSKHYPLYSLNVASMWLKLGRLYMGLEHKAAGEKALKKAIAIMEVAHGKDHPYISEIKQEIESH

Broadly, the inhibition is the percentage by which the read-out fell short of the control. In general, IC50 refers to the midpoint of a concentration-inhibition curve. Broadly, the Kd is the constant that tells how readily two partners part at equilibrium. Low readings indicate a tighter complex, high ones a looser complex. Take `CN1CCC2(CCCN2C[C@H]2O[C@@H](n3ccc4c(N)ncnc43)[C@H](O)[C@@H]2O)CC1`: the inhibition (in data set [1]; in data set [2]; in the data set filed under Homo sapiens [3]; in data set [5]; in data set [6]; in data set [7]) was < 25% each time. Besides, the inhibition in data set [8] was < 25%; in [9] it was > 90%; in [10], < 25%; in [12], < 25%; in [13], < 25%; in data set [16], < 25%. The inhibition in data set [17], in [18], in data set [19], in [20], in data set [21] and in data set [22] was < 25% in each case. Further, the inhibition (in data set [23]; in the data set listed under Homo sapiens [24]; in [25]; in data set [26]) was < 25% in each case. The IC50 in data set [4] turned out to be 0.2 µM; at PRMT5/MEP50 complex [15], 0.048 µM. In addition, the inhibition result in data set [11] and in [27] was “Active” each time. This molecule yielded a Kd at PRMT5/MEP50 complex [14] of 0.0076 µM.

For the molecule `Nc1ncnc2c1ncn2[C@@H]1O[C@H](CN2CCCC23CCNC3)[C@@H](O)[C@H]1O` (stereo in doubt; 3b), on PRMT5/MEP50 complex [15], the IC50 was found to be 2.7 µM.

On to `Nc1ncnc2c1ncn2[C@@H]1O[C@H](CN2CCC23CNC3)[C@@H](O)[C@H]1O`, for which the IC50 on PRMT5/MEP50 complex [15] came to 5.1 µM.

As to `Nc1ncnc2c1ncn2[C@@H]1O[C@H](CN2CCCC23CCNC3)[C@@H](O)[C@H]1O` (stereo in doubt; 3a), the half-maximal inhibitory concentration (IC50) at PRMT5/MEP50 complex [15] came to 3.3 µM.

As for `Nc1ncnc2c1ncn2[C@@H]1O[C@H](CN2CCC(N)CC2)[C@@H](O)[C@H]1O`, the half-inhibitory concentration (IC50) on PRMT5/MEP50 complex [15] is > 10 µM.

Turning to `Nc1ncnc2c1ncn2[C@@H]1O[C@H](CN2CCC3(CCNCC3)CC2)[C@@H](O)[C@H]1O`, the IC50 at PRMT5/MEP50 complex [15] is > 10 µM.

As for `Nc1ncnc2c1ncn2[C@@H]1O[C@H](CN2CCCC2)[C@@H](O)[C@H]1O`, the results for the 50% inhibitory concentration (IC50) (in data set [4]; at PRMT5/MEP50 complex [15]) were > 10 µM and 76 µM, respectively.

For `Nc1ncnc2c1ncn2[C@@H]1O[C@H](CN2CCCC23CCNCC3)[C@@H](O)[C@H]1O`, the concentration for half-maximal inhibition (IC50) came to 2.3 µM in data set [4] and 0.052 µM at PRMT5/MEP50 complex [15]. Further, in the data set on A549, the Activity entry is recorded as “Non-Toxic”.

As to `Nc1ncnc2c1ccn2[C@@H]1O[C@H](CN2CCCC23CCNCC3)[C@@H](O)[C@H]1O`, the figures for the IC50 (in [4]; at PRMT5/MEP50 complex [15]) were 0.058 µM and 0.0095 µM, respectively. Further, the inhibition entry in [11] and in data set [27] was “Active” in each case.
